For data set [1], the system named is Human immunodeficiency virus 1. Kind of data set: Antiviral activity against HIV1 3B infected in human MT2 cells assessed as inhibition of viral replication treated 1 day after infection measured on after 4 days postinfection by p24 antigen ELISA. It counts as functional, organism-based. Particulars: Human immunodeficiency virus 1, 3B. A general note: An ELISA detects its analyte on a solid surface through an enzyme-linked reagent.

The test system of a further data set is MT2. Kind of data set: Cytotoxicity against human MT2 cells by XTT assay. It counts as cell-based. The gist of the method:
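Toxicity was read by XTT on mock-infected MT-2 cells (3×10⁵ cells/mL), run as a duplicate set of the infection plates without virus, with medium added on day 1 and the assay ended on day 4. IC₅₀ is the concentration toxic to 50% of cells. Values are the average of at least two experiments.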
For orientation: Tetrazolium dyes change colour on reduction, which living cells bring about.

Data set [2] is described as follows: Therapeutic index, IC50 for human MT2 cells to EC50 for HIV1 3B. It is filed as cell-based. To be noted: read-out: Ratio IC50/EC50. The method, boiled down: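 TI is calculated as IC₅₀ (XTT, mock-infected MT-2) divided by EC₅₀ (p24 ELISA, HIV-1 IIIB-infected MT-2), both taken on day 4 post-infection from parallel plates. Values are the average of at least two experiments.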

Data set [3] deals with Human immunodeficiency virus 1. Kind of data set: Antiviral activity against HIV1 3B infected in human MT2 cells assessed as inhibition of viral replication at 0.8 to 100 ug/mL treated 1 day after infection measured on after 4 days postinfection by p24 antigen ELISA. It counts as functional, organism-based. The gist of the method: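 MT-2 cells at 3×10⁵ cells/mL were infected with HIV-1 IIIB (125 TCID₅₀) in the presence of serially diluted sample, and fresh medium was added on day 1 post-infection. Supernatants were harvested on day 4 for p24 antigen ELISA. EC₅₀ is the concentration giving 50% suppression of replication. Values are the average of at least two separate experiments.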

Data set [4] concerns Human immunodeficiency virus 1. Kind of data set: Antiviral activity against wild type HIV1 NL4-3 infected in human HeLa cells assessed as inhibition of virion-associated p25 to p24 conversion at 1 ug/mL after 2 days by Western blotting. It is filed as functional, organism-based. The method, boiled down:
(§1)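 HeLa cells were transfected with pNL4-3 proviral DNA and cultured with or without compound. Two days post-transfection, cells were metabolically labelled for 2 h with ³⁵S-Met/Cys. Cell lysates were prepared and virions were pelleted by ultracentrifugation. Both fractions were immunoprecipitated with HIV-Ig, and the p25 and p24 bands were examined by Western blotting.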
For orientation: In western blotting, separated proteins are transferred to a membrane and probed.

Data set [5] relates to Human immunodeficiency virus 1. Kind of data set: Antiviral activity against wild type HIV1 NL4-3 infected in human HeLa cells assessed as inhibition of cell line-associated p25 to p24 conversion at 1 ug/mL after 2 days by Western blotting. It is filed as functional, organism-based. The method, boiled down: as §1
The subject of data set [6] is Human immunodeficiency virus 1. Kind of data set: Antiviral activity against HIV1 expressing CA-SP1 A1V mutant infected in human HeLa cells assessed as inhibition of virion-associated p25 to p24 conversion at 1 ug/mL after 2 days by Western blotting. It is filed as functional, organism-based. The method, boiled down:
(§2)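 HeLa cells transfected with pNL4-3 bearing the A1V or L231M mutation and cultured with or without test compound. Two days post-transfection, cells labeled 2 h with ³⁵S-Met/Cys. Cell lysates prepared; virions pelleted by ultracentrifugation. Cell and viral lysates immunoprecipitated with HIV-Ig, then Western blotted for p25 and p24.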

The test system of data set [7] is Human immunodeficiency virus 1. Kind of data set: Antiviral activity against HIV1 expressing CA-SP1 A1V mutant infected in human HeLa cells assessed as inhibition of cell line-associated p25 to p24 conversion at 1 ug/mL after 2 days by Western blotting. It counts as functional, organism-based. The method, boiled down: as §2
Data set [8] has as its system Human immunodeficiency virus 1. Kind of data set: Antiviral activity against HIV1 expressing […] L231M mutant infected in human HeLa cells assessed as inhibition of virion-associated p25 to p24 conversion at 1 ug/mL after 2 days by Western blotting. It is filed as functional, organism-based. The method, boiled down:
as §2

The test system of data set [9] is Human immunodeficiency virus 1. Kind of data set: Antiviral activity against HIV1 expressing […] L231M mutant infected in human HeLa cells assessed as inhibition of cell line-associated p25 to p24 conversion at 1 ug/mL after 2 days by Western blotting. It is filed as functional, organism-based. The gist of the method:
as §2

The subject of data set [10] is Human immunodeficiency virus 1. Kind of data set: Antiviral activity against HIV1 NL4-3 infected in human MT4 cells assessed as inhibition of viral replication treated 1 day after infection measured on after 4 days postinfection by p24 antigen ELISA. It is filed as functional, organism-based. The method, boiled down: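 MT-4 cells were infected with HIV-1 NL4-3 variants at an MOI of 0.01 in 96-well format with test sample. Culture supernatants were collected on day 4 post-infection for p24 antigen capture ELISA.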

The results in this text go back to ChEMBL document CHEMBL1156186, “Anti-AIDS agents 81. Design, synthesis, and structure-activity relationship study of betulinic acid and moronic acid derivatives as potent HIV maturation inhibitors” (J Med Chem, 2010).

Calls of active or inactive are those of the source. The calls are words filed in the database; no cut-off is given here.

For orientation: EC50 means the concentration needed to bring the measured effect to its halfway point. By IC50 is commonly meant the concentration at which inhibition is half-maximal. Regarding `C=C(C)[C@@H]1CC[C@]2(C(=O)O)CC[C@]3(C)[C@H](CC[C@@H]4[C@@]5(C)CC[C@H](OC(=O)/C=C(/C)C(=O)O)C(C)(C)[C@@H]5CC[C@]43C)[C@@H]12`, in data set [1], the EC50 was 0.18 µM. The compound also had an IC50 in the data set on MT2 of 42.5 µM. Moreover, the selectivity ratio in [2] was 236.

Consider `CC1(C)C=C2[C@H]3CC[C@@H]4[C@@]5(C)CC[C@H](OC(=O)C6CCC6)C(C)(C)[C@@H]5CC[C@@]4(C)[C@]3(C)CC[C@@]2(C(=O)O)CC1`, for which the inhibition entry in data set [3] is “inactive”. Further, the IC50 in the data set with MT2 was above 10 µM.

On to `CC1(C)C=C2[C@H]3CC[C@@H]4[C@@]5(C)CC[C@H](OC(=O)C(C)(C)C)C(C)(C)[C@@H]5CC[C@@]4(C)[C@]3(C)CC[C@@]2(C(=O)O)CC1`, for which the inhibition entry in data set [3] was “inactive”. This compound also showed an IC50 with MT2 above 10 µM.

In the case of `CC(C)CC(=O)O[C@H]1CC[C@]2(C)[C@H]3CC[C@@H]4C5=CC(C)(C)CC[C@]5(C(=O)O)CC[C@@]4(C)[C@]3(C)CC[C@H]2C1(C)C`, the inhibition result in [3] is “inactive”. The IC50 with MT2 was above 10 µM.

As to `C=C(C)[C@@H]1CC[C@]2(C(=O)O)CC[C@]3(C)[C@H](CC[C@@H]4[C@@]5(C)CC[C@H](OC(=O)C6C7C=CC(C7)C6C(=O)O)C(C)(C)[C@@H]5CC[C@]43C)[C@@H]12` (some centres not stated), the inhibition result in data set [3] was “inactive”. In the data set on MT2, this compound came in with an IC50 of 40.3 µM.

Regarding `C=C(C)[C@@H]1CC[C@]2(C(=O)O)CC[C@]3(C)[C@H](CC[C@@H]4[C@@]5(C)CC[C@H](OC(=O)[C@@H]6CCC[C@H]6C(=O)O)C(C)(C)[C@@H]5CC[C@]43C)[C@@H]12`, in data set [1], the EC50 turned out to be 2.2 µM. In the data set with MT2, this compound came in with an IC50 of 41.9 µM. For the same compound, the selectivity ratio in [2] is 19.

For the compound `CCC(C)C(=O)O[C@H]1CC[C@]2(C)[C@H]3CC[C@@H]4C5=CC(C)(C)CC[C@]5(C(=O)O)CC[C@@]4(C)[C@]3(C)CC[C@H]2C1(C)C` (some centres not stated), the inhibition entry in data set [3] is “inactive”. In addition, in the data set with MT2, the IC50 is above 10 µM.

Regarding `C=C(C)[C@@H]1CC[C@]2(C(=O)O)CC[C@]3(C)[C@H](CC[C@@H]4[C@@]5(C)CC[C@H](OC(=O)C6CC=CCC6C(=O)O)C(C)(C)[C@@H]5CC[C@]43C)[C@@H]12` (some centres not stated), in data set [3], the inhibition entry was “inactive”. This compound came in with an IC50 in the data set with MT2 of 41.1 µM.

Turning to `C=C(C)[C@@H]1CC[C@]2(C(=O)O)CC[C@]3(C)[C@H](CC[C@@H]4[C@@]5(C)CC[C@H](OC(=O)[C@@H]6CCCC[C@H]6C(=O)O)C(C)(C)[C@@H]5CC[C@]43C)[C@@H]12`, the EC50 in [1] was found to be 17.3 µM. In addition, the midpoint of inhibition with MT2, the IC50, lay at 40.9 µM. Besides, the selectivity ratio in data set [2] worked out at 2.4.

In the case of `C=C(C)[C@@H]1CC[C@]2(C(=O)O)CC[C@]3(C)[C@H](CC[C@@H]4[C@@]5(C)CC[C@H](OC(=O)C[C@H](C)C(=O)O)C(C)(C)[C@@H]5CC[C@]43C)[C@@H]12`, in data set [1], the 50% effective concentration (EC50) is 0.0087 µM. Besides, in data set [2], the selectivity ratio turned out to be 3770. In addition, the result in data set [4], in data set [5], in data set [6], in data set [7], in [8] and in data set [9] was Active.

For the compound `C=C(C)[C@@H]1CC[C@]2(C(=O)O)CC[C@]3(C)[C@H](CC[C@@H]4[C@@]5(C)CC[C@H](OC(=O)C[C@@H](C)C(=O)O)C(C)(C)[C@@H]5CC[C@]43C)[C@@H]12`, in data set [1], the EC50 worked out at 0.12 µM. This compound gave an IC50 in the data set on MT2 of 43.8 µM. The selectivity ratio in data set [2] was 365.

Turning to `CCC(=O)O[C@H]1CC[C@]2(C)[C@H]3CC[C@@H]4C5=CC(C)(C)CC[C@]5(C(=O)O)CC[C@@]4(C)[C@]3(C)CC[C@H]2C1(C)C`, the inhibition entry in data set [3] was “inactive”. The 50% inhibitory concentration (IC50) with MT2 was above 10 µM.

With `C=C(C)[C@@H]1CC[C@]2(C(=O)O)CC[C@]3(C)[C@H](CC[C@@H]4[C@@]5(C)CC[C@H](OC(=O)CC(C)(C)C(=O)O)C(C)(C)[C@@H]5CC[C@]43C)[C@@H]12` [BEVIRIMAT], in data set [1], the EC50 is 0.0013 µM. The compound also returned an IC50 in the data set with MT2 of 42.8 µM. The selectivity ratio in [2] was found to be 32900.

As for `CCCC(=O)O[C@H]1CC[C@]2(C)[C@H]3CC[C@@H]4C5=CC(C)(C)CC[C@]5(C(=O)O)CC[C@@]4(C)[C@]3(C)CC[C@H]2C1(C)C`, in data set [3], the inhibition result was “inactive”. The compound also had an IC50 with MT2 above 10 µM.

Turning to `C=C(C)[C@@H]1CC[C@]2(C(=O)O)CC[C@]3(C)[C@H](CC[C@@H]4[C@@]5(C)CC[C@H](OC(=O)CCC(C)(C)C(=O)O)C(C)(C)[C@@H]5CC[C@]43C)[C@@H]12`, in [1], the EC50 turned out to be 0.048 µM. The compound also registered an IC50 in the data set on MT2 of 41.8 µM. Also, in data set [2], the selectivity ratio came to 870.

In the case of `C=C(C)[C@@H]1CC[C@]2(C(=O)O)CC[C@]3(C)[C@H](CC[C@@H]4[C@@]5(C)CC[C@H](OC(=O)CC(C)(CC)C(=O)O)C(C)(C)[C@@H]5CC[C@]43C)[C@@H]12` (some centres not stated), in [1], the EC50 is 0.0006 µM. In the data set on MT2, this compound yielded an IC50 of 36.4 µM. Further, the selectivity ratio in data set [2] was determined as 60700.

With `C=C(C)[C@@H]1CC[C@]2(C(=O)O)CC[C@]3(C)[C@H](CC[C@@H]4[C@@]5(C)CC[C@H](OC(=O)C[C@@](C)(CC)C(=O)O)C(C)(C)[C@@H]5CC[C@]43C)[C@@H]12`, the inhibition result in data set [10] is “inactive”.

Take `CCCCC(=O)O[C@H]1CC[C@]2(C)[C@H]3CC[C@@H]4C5=CC(C)(C)CC[C@]5(C(=O)O)CC[C@@]4(C)[C@]3(C)CC[C@H]2C1(C)C`: in [3], the inhibition entry was “inactive”. In the data set on MT2, this compound returned an IC50 above 10 µM.

Turning to `CC(C)C(=O)O[C@H]1CC[C@]2(C)[C@H]3CC[C@@H]4C5=CC(C)(C)CC[C@]5(C(=O)O)CC[C@@]4(C)[C@]3(C)CC[C@H]2C1(C)C`, the inhibition entry in [3] was “inactive”. The compound also displayed an IC50 in the data set with MT2 above 10 µM.

Take `CC1(C)C=C2[C@H]3CC[C@@H]4[C@@]5(C)CC[C@H](OC(=O)C6CCCC6)C(C)(C)[C@@H]5CC[C@@]4(C)[C@]3(C)CC[C@@]2(C(=O)O)CC1`: the inhibition entry in data set [3] is “inactive”. For the same compound, the IC50 with MT2 was above 10 µM.
